Screens as filed in PubChem BioAssay.
MrgX1 antagonist: antagonists of human MrgX1 receptor | Q96LB2 | MRGX1-HEK293 calcium flux, Fluo-4, BAM8-22 antagonism; active compounds read low | B-score at 10 µM | actives 1.3% (n = 310,000) | AID 588676;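 active means calcium-response B-score plate-corrected more than 3 library SD below zero, starting fluorescence within 5 deviations, no agonist response on first addition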;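 further: peak minus trough fluorescence over baseline after final BAM8-22 challenge near maximal dose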
Target sequence (Q96LB2 whole entry, looked up): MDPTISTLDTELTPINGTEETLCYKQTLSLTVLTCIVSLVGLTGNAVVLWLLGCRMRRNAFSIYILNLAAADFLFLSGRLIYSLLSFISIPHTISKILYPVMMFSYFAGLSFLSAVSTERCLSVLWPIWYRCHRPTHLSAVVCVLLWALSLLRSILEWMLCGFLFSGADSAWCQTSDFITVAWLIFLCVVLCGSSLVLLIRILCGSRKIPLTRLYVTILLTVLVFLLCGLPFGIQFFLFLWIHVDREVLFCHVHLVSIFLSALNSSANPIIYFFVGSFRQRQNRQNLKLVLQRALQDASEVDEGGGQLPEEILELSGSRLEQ
MrgX1 PAM: human MrgX1 positive allosteric modulation, primary screen; Q96LB2; B-score at 10 µM; actives 0.63% (n = 310,000); MrgX1-HEK293, Fluo-4 calcium flux, FDSS; active compounds read high; AID 588675;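 active means plate-corrected calcium response at least 3 library SD above typical, normal starting fluorescence, not activating the receptor alone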;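 further: compound read alongside a low EC10 to EC30 dose of BAM8-22 agonist; peak minus trough fluorescence over baseline measured at the second addition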
MrgX1 ag: agonists of human MrgX1 receptor | actives 0.44% (n = 310,000) | B-score at 10 µM | MrgX1-HEK293 cells, Fluo-4 calcium fluorescence, agonist mode; active compounds read high;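 active means calcium response B-score plate-corrected fluorescence ratio at least 3 library SD, with starting fluorescence B-score inside 5 SD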
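times = overnight plating, then 30 min 37 °C plus 30 min room-temperature dye loading | assay system = stable human MrgX1 HEK293 cell line | input = fifteen thousand cells per well | signal = kinetic calcium dye fluorescence, Fluo-4 NW | dosing = compound delivered in addition one of three | read-out = B-scored fluorescence response ratio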
RGS4 pot: potentiators or activators of RGS4. HEK293 M3R/inducible RGS4, carbachol calcium flux Fluo4; active compounds read low. B-score at 10 µM. actives 0.92% (n = 310,000);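 active means B-score of the integrated calcium signal more than 4 SD below the library mean, with starting fluorescence not abnormally high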;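 further: negative B-score means reduced calcium response which marks RGS4 activation or potentiation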
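System: HEK293 FlpIn-TREx cells, stable M3R, doxycycline-inducible RGS4. Timing: overnight RGS4 induction, 30 min dye load 37 °C, 20 min compound RT. Also added: carbachol, ECmax concentration. Measured by: Fluo4 fluorescence kinetic imaging of calcium. Evaluation: integrated calcium ratio converted to B score.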
RGS4 inh: inhibitors of human RGS4 | P49798 | B-score at 10 µM | actives 0.45% (n = 310,000) | AID 463165 | HEK293 M3R/RGS4 inducible, Fluo-4 calcium flux; active compounds read high; triggered by carbachol at its EC20;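 active means B-score, a plate-corrected calcium signal, over three deviations above library mean, with baseline fluorescence within five deviations of library mean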;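 further: RGS4 expression induced by doxycycline in cells with stable M3 receptor; B-score is computed from the integrated fluorescence ratio over baseline after carbachol; higher B-score means a larger calcium signal and so more RGS4 inhibition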
Target sequence (P49798 whole entry, looked up): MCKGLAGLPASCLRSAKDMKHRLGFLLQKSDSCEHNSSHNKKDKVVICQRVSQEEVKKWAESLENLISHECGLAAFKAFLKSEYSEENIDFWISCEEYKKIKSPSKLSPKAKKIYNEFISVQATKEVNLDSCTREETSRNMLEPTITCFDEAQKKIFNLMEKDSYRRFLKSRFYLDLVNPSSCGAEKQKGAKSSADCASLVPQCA
MrgX1 allo conf: confirmation of human MrgX1 receptor positive allosteric modulators. AID 602413. actives 13% (n = 1,200). MrgX1-HEK293, Fluo-4 calcium fluorescence, FDSS. shares compounds with MrgX1 PAM. activation (ratio percentage), % at 10 µM;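 active means ratio at least 3 SD above the weak peptide control, stable starting fluorescence, no direct agonism earlier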;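 further: compound followed by low BAM8-22 agonist challenge near EC20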
MrgX1 ant reconf: reconfirmed antagonist of human MrgX1 receptor signaling. MrgX1-HEK293, BAM8-22 calcium flux, Fluo-4; active compounds read low. remaining BAM8-22 calcium response % of control (active compounds read low), % at 10 µM. shares compounds with MrgX1 antagonist. AID 602420. actives 19% (n = 2,300);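 active means remaining agonist calcium response no higher than 100% minus 3 SD of agonist-only control wells, with starting fluorescence near control levels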;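 further: agonist BAM8-22 given at a near maximal EC90 to ECmax level; peak minus minimum fluorescence divided by baseline after agonist addition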
HEK293 Ca flux: activity in parental HEK293 cells lacking MrgX1 | shares compounds with MrgX1 antagonist | Fluo-4 calcium fluorescence, FDSS | fluorescence ratio F(max-min)/F0 at 10 µM | actives 2% (n = 4,000);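 active means duplicate-averaged calcium fluorescence ratio at least three times the standard deviation of buffer wells, a nonspecific response in parental cells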
HEK293 Ca counter: counter-screen for MrgX1 allosteric activators: effect in parental HEK293 cells. shares compounds with MrgX1 antagonist. parental HEK293 calcium flux, Fluo-4 fluorescence ratio; active compounds read high. fluorescence ratio F(max-min)/F0 at 10 µM. actives 0.4% (n = 4,000). AID 624114;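 active means calcium fluorescence ratio, averaged over duplicates, at least 3 SD of the buffer-well ratio, meaning a nonspecific response in receptor-free cells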;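 further: untransfected parental HEK293 lacking MrgX1 used as counterscreen for MrgX1 allosteric activators; fluorescence change taken during the second addition on a kinetic imager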
HEK293 Ca cntr2: MrgX1 activator counter-screen hit in parental HEK293 cells; actives 8.7% (n = 4,000); fluorescence ratio F(max-min)/F0 at 10 µM; AID 624115; Fluo-4 calcium fluorescence (FDSS); active compounds read high; shares compounds with MrgX1 antagonist;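 active means calcium fluorescence ratio at least three times the spread of buffer wells, meaning a non-specific response in parental cells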
Numbers stand for hits; - = inactive; . = not tested or not shown. Shown are actives, neighbours in structure and some others; about 3.5% of the full set was active somewhere.

SMILES	MrgX1 antagonist	MrgX1 PAM	MrgX1 ag	RGS4 pot	RGS4 inh	MrgX1 allo conf	HEK293 Ca flux	HEK293 Ca counter	HEK293 Ca cntr2	others
O=C(Nc1cccc(Cl)c1)c1cc(-c2ccco2)on1	-	8	-	-	-	-	-	-	-
C#CCOCCOCCOCCNc1nc(N2CCN(C(=O)CCCCCCCCCCNC(=O)[C@H](CO)n3cc(CCCSC)nn3)CC2)nc(N2CCN(C(=O)CCCCCCCCCCNC(=O)[C@H](CCCN=C(N)N)n3cc(C[C@@H](C)CC)nn3)CC2)n1	-	-	-	.	.	.	.	.	.
Cc1ccc(O)c(C2=NNC(c3ccc(Cl)cc3)C2)c1 (stereo not given)	-	-	-	-	-	.	.	.	.
CC(=O)Nc1ccc(C(=S)NCC2(N(C)C)CCCCC2)cc1	-	-	-	-	-	.	.	.	.
COc1ccc(N(C(=O)COc2cccc(C)c2)S(=O)(=O)c2ccc(C)cc2)cc1	-	18	-	-	-	-	-	-	-
N#CCC(=O)Nc1ccc(C(=O)NCCc2c[nH]c3ccccc23)cc1	-	-	-	-	-	.	.	.	.
O=C(Nc1ccccc1)c1cccc(N2CCCC2=O)c1	-6.7	-	-	-	-	.	-	-	-	MrgX1 ant reconf=-
O=c1c2cc3c(=O)n(-c4ccccc4O)c(=O)c3cc2c(=O)n1-c1ccccc1O	-	-	-	-	-	.	.	.	.
Cc1cccc(-n2cnc3cc(C(=O)N4CCc5ccccc54)ccc32)c1	-	7.5	-	-	-	-	-	-	-
O=C(CNC(=O)c1ccccc1F)Nc1ccccc1C(F)(F)F	-	-	-	-	-	.	.	.	.
Brc1ccc(-c2c[n+]3c(n2-c2ccccc2)SCC3)cc1	-	-	-	-	-	.	.	.	.
O=C(NC12CC3CC(CC(C3)C1)C2)c1ccccc1O	-	9.83	-	-	-	-	-	-	-
CC(C)c1ccc(NC(=O)CCNC(=O)N2CC(=O)Nc3ccccc32)cc1	-	-	-	-	-	.	.	.	.
O=C(O)CCCNC(=O)CCCn1nnc2ccccc2c1=O	-	-	-	-	-	.	.	.	.
CC1CCN(C(=O)COc2ccc3ccccc3c2Br)CC1	-	6.5	-	-	-	-	-	-	-
COc1cccc(C(=O)NCCn2ccc3ccccc32)c1	-	8.8	-	-	-	-	-	-	-
O=C(CNC(=O)c1ccc(Br)cc1)NCc1cccnc1	-	-	-	-	-	.	.	.	.
O=C(NCc1ccc(F)cc1)C1CCCN(S(=O)(=O)c2ccc(-n3cnnn3)cc2)C1 (stereo not given)	-	7.99	-	-	-	-	-	-	-
Cc1c(C(=O)OCc2nc3scc(-c4ccccc4)c3c(=O)[nH]2)cccc1[N+](=O)[O-]	-	-	-	-	-	.	.	.	.
CCc1[nH]nc2c1C(c1ccc(C)o1)C(C#N)=C(N)O2 (stereo not given)	-	7.6	-	-	-	-	-	-	-
O=C(O)CCCC(=O)Nc1ccc(Br)cc1C(=O)O	-	-	-	-	-	.	.	.	.
Cc1cccc2sc(NS(=O)(=O)c3ccccc3)nc12	-	8.3	-	-	-	-	-	-	-
Cc1ccccc1Nc1nnc(SCC2CCCCO2)s1 (stereo not given)	-	-	-	-	-	.	.	.	.
O=C(Nc1ccccc1N1CCOCC1)c1cccc(NS(=O)(=O)c2ccc(F)c(F)c2)c1	-	11	-	-	-	-	-	-	-
O=C(c1sc2cccc(F)c2c1Cl)N1CCN(c2ncccn2)CC1	-	-	-	-	-	.	.	.	.
SMILES	MrgX1 antagonist	MrgX1 PAM	MrgX1 ag	RGS4 pot	RGS4 inh	MrgX1 allo conf	HEK293 Ca flux	HEK293 Ca counter	HEK293 Ca cntr2	others
c1ccc2c(c1)Cc1cc3ccccc3nc1-2	-	-	-	-	-	.	.	.	.
O=C(COc1cccnc1[N+](=O)[O-])NCCc1ccccc1	-	-	-	-	-	.	.	.	.
C#CCOCCOCCOCCNc1nc(N2CCOCC2)nc(N2CCN(C(=O)CCCCCCCCCCNC(=O)[C@@H]([C@H](C)CC)n3cc(CCCCCN)nn3)CC2)n1	-	-	-	.	.	.	.	.	.
O=C(Nc1ccccc1N1CCOCC1)c1ccc2ccccc2c1	-	7.2	-	-	-	-	-	-	-
O=C(Nc1ccc(C(=O)NC2CCCCC2)cc1)c1cccnc1	-	10.2	-	-	-	-	-	-	-
COC(=O)c1ccccc1NC(=O)COC(=O)C1CCCCC1	-	8.3	-	-	-	-	-	-	-
COc1ccccc1NS(=O)(=O)c1cc(-c2cnc(C3CC3)o2)ccc1C	-	14	-	-	-	-	-	-	-
CCn1c(SCC(=O)NCCc2ccccc2)nc2c([nH]c3ccccc32)c1=O	-	-	-	-	-	.	.	.	.
C/C(=N/OCC(=O)Nc1ccc(C)cc1C)c1cccs1	-	27	-	-	-	3.9%	-	-	-
Cc1cccc(/C=C2/Sc3ccc(C(=O)N4CCOCC4)cc3NC2=O)c1	-	23.3	-	-	-	-	-	-	-
Cc1cc(C)cc(-c2nnc(SCc3ccc(C(=O)O)cc3)o2)c1	-	7.4	-	-	-	-	-	-	-
C=C(C)COc1ccc2c(C)c(CCC(=O)N3C[C@H]4C[C@@H](C3)c3cccc(=O)n3C4)c(=O)oc2c1	-	27.8	-	-	-	-	-	-	-
COc1ccccc1CNC(=O)c1oc2ccccc2c1C	-	6.66	-	-	-	-	-	-	-
CC(C)Cc1ccc(C(C)C(=O)Nc2ccccc2O)cc1 (stereo not given)	-	7	-	-	-	-	-	-	-
COC(=O)c1sc2nc(N3CCCCC3)c3c(c2c1N)CCCC3	-	6.9	-	-	-	-	-	-	-
O=C(CSc1nnc(-c2ccc(OC(F)F)cc2)o1)NCc1cccs1	-	7.5	-	-	-	-	-	-	-
CCC1CCCCN1S(=O)(=O)c1ccc2c(c1)CCN2C(=O)C1CCC1 (stereo not given)	-	-	-	-	-	.	.	.	.
COc1ccc(CCNC(=O)C2Cc3ccccc3C(=O)O2)cc1 (stereo not given)	-	14	-	-	-	-	-	-	-
O=C(Nc1ccc(CN2CCOCC2)cc1)c1cc2ccccc2o1	-	-	-	-	-	.	.	.	.
COC(=O)Cc1[nH]n(-c2nc3ccccc3s2)c(=O)c1C(C)=Nc1ccc(Cl)cc1	-	12	-	-	-	-	-	-	-
CCOC(=O)c1c(C)nc2c(c1-c1ccc(Cl)cc1)C(=O)CC(C)(C)C2	-4.8	8.61	-	-	-	-	-	-	-	MrgX1 ant reconf=-
COc1cc(/C=C2\SC(=S)N(Nc3ccccc3)C2=O)ccc1O	-	-	-	-	-	.	.	.	.
